Source: ChEMBL document CHEMBL3286244, “Chlorpheniramine Analogues Reverse Chloroquine Resistance in Plasmodium falciparum by Inhibiting PfCRT” (ACS Med Chem Lett, 2014)
Activity calls are given as the source filed them. The calls are words filed in the database; no cut-off is given here.

The molecules below were run against T1, Chloroquine resistance transporter (Plasmodium falciparum) (UniProt Q9N623) (assay: Inhibition of chloroquine-resistant Plasmodium falciparum Dd2 CRT expressed in Xenopus laevis oocytes plasma membrane assessed as reduction of [3H]-chloroquine transportation at 100 uM after 1 to 2 hrs).
T1 sequence (whole entry): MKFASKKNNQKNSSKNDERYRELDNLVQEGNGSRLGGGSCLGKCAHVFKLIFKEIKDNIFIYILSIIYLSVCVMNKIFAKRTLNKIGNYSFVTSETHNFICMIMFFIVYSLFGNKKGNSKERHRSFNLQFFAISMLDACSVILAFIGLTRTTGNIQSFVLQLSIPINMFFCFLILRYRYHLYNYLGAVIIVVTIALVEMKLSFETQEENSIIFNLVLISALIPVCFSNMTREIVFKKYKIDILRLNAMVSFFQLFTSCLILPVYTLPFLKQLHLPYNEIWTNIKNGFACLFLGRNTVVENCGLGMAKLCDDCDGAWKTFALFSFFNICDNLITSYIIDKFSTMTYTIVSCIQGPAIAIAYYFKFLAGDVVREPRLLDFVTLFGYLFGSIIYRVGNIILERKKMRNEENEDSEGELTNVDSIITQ
Type: cell-based
Summary of the method: (§1)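 Xenopus oocytes expressing PfCRT of the CQ-resistant (PfCRTCQR) or CQ-sensitive (PfCRTCQS) form. [3H]CQ uptake measured in the presence of reverser at 100 μM extracellular.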

Compound	inhibition
CN(C)CCCCCC(c1ccc(Cl)cc1)c1ccccn1 (racemic)	inactive
CCN(CC)C/C=C(/c1ccc(Cl)cc1)c1ccccn1	inactive
CN(C)CCC/C=C(\c1ccc(Cl)cc1)c1ccccn1	inactive
N#C/C=C(/c1ccccc1)c1ccccn1	inactive
CN(C)CCCC(c1cccnc1)c1cccc(Cl)c1 (racemic)	inactive
CN(C)CC/C=C(/c1ccc(Cl)cc1)c1ccccn1	inactive
CN(C)CC/C=C(\c1cccc(Cl)c1)c1ccccn1	inactive
CN(C)CCCCC(c1ccc(Cl)cc1)c1ccccn1 (racemic)	inactive
CN(C)CCC(c1ccc(Cl)cc1)c1ccccn1 (stereo in doubt; form 1)	Active
COc1cc(NC(C)CCCN)c2ncccc2c1 (stereo not given) [PRIMAQUINE]	Active
CN(C)C/C=C(\c1cccc(Cl)c1)c1ccccn1	inactive
CN(C)CC/C=C(/c1cccc(Cl)c1)c1ccccn1	inactive
CN(C)CCCC(c1ccccc1)c1ccccn1 (racemic)	inactive

The molecules below were run against T1, Chloroquine resistance transporter (Plasmodium falciparum) (assay: Inhibition of chloroquine-sensitive Plasmodium falciparum D10 CRT expressed in Xenopus laevis oocytes plasma membrane assessed as reduction of [3H]-chloroquine transportation at 100 uM after 1 to 2 hrs).
Type: cell-based
Summary of the method: as §1

Compound	inhibition
CN(C)CCCCCC(c1ccc(Cl)cc1)c1ccccn1 (racemic)	inactive
CCN(CC)C/C=C(/c1ccc(Cl)cc1)c1ccccn1	inactive
CN(C)CCC/C=C(\c1ccc(Cl)cc1)c1ccccn1	inactive
N#C/C=C(/c1ccccc1)c1ccccn1	inactive
CN(C)CCCC(c1cccnc1)c1cccc(Cl)c1 (racemic)	inactive
CN(C)CC/C=C(/c1ccc(Cl)cc1)c1ccccn1	inactive
CN(C)CC/C=C(\c1cccc(Cl)c1)c1ccccn1	inactive
CN(C)CCCCC(c1ccc(Cl)cc1)c1ccccn1 (racemic)	inactive
CN(C)C/C=C(\c1cccc(Cl)c1)c1ccccn1	inactive
CN(C)CC/C=C(/c1cccc(Cl)c1)c1ccccn1	inactive
CN(C)CCCC(c1ccccc1)c1ccccn1 (racemic)	inactive

Each molecule was assayed against Chloroquine resistance transporter (Plasmodium falciparum, UniProt Q9N623) (assay: Inhibition of chloroquine-resistant Plasmodium falciparum Dd2 CRT expressed in Xenopus laevis oocytes plasma membrane assessed as reduction of [3H]-chloroquine transportation after 1 to 2 hrs).
Type: cell-based
Summary of the method: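 Xenopus oocytes expressing PfCRTCQR. Inhibition of [3H]CQ uptake measured over a range of reverser concentrations. IC50 derived from concentration-response data, reported as mean ± SEM.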

Compound	IC50
CN(C)CCCCC(c1ccc(Cl)cc1)c1ccccn1 (racemic)	180 µM
COc1cc(NC(C)CCCN)c2ncccc2c1 (stereo not given) [PRIMAQUINE]	68 µM
CN(C)CCC(c1ccc(Cl)cc1)c1ccccn1 (stereo in doubt; form 1) [CHLORPHENIRAMINE]	54 µM

The molecules below were run on Plasmodium falciparum (assay: Antiplasmodial activity against Plasmodium falciparum C2GC03 expressing wild-type pfcrt allele assessed as parasite growth at 800 nM after 72 hrs by SYBR Green I-based fluorescence assay relative to control).
Type: functional
Summary of the method: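 Isogenic pfcrt transfectant parasite line C2GCO3 (wild-type pfcrt allele) was grown in a proliferation assay with the test compound at 800 nM and no chloroquine. Proliferation is expressed relative to untreated control.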

Compound	Activity
CN(C)CCCCC(c1ccc(Cl)cc1)c1ccccn1 (racemic)	100%
CN(C)CCC(c1ccc(Cl)cc1)c1ccccn1 (stereo in doubt; form 1) [CHLORPHENIRAMINE]	97%

What follows are molecules tested on Plasmodium falciparum (assay: Antiplasmodial activity against Plasmodium falciparum C4Dd2 expressing chloroquine-resistance-conferring pfcrt alleles assessed as parasite growth at 800 nM after 72 hrs by SYBR Green I-based fluorescence assay relative to control).
Type: functional
Summary of the method: (§2)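 Isogenic pfcrt transfectant lines (C2GCO3 wild-type allele; C4Dd2 and C67G8 carrying CQ-resistance-conferring alleles from Dd2 or 7G8). Parasite proliferation measured in the absence of CQ with test compound at 800 nM and expressed relative to untreated control.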

Compound	Activity
CN(C)CCCCC(c1ccc(Cl)cc1)c1ccccn1 (racemic)	74%
CN(C)CCC(c1ccc(Cl)cc1)c1ccccn1 (stereo in doubt; form 1) [CHLORPHENIRAMINE]	78%

Each molecule was assayed on Plasmodium falciparum (assay: Antiplasmodial activity against Plasmodium falciparum C67G8 expressing chloroquine-resistance-conferring pfcrt alleles assessed as parasite growth at 800 nM after 72 hrs by SYBR Green I-based fluorescence assay relative to control).
Type: functional
Summary of the method: as §2

Compound	Activity
CN(C)CCCCC(c1ccc(Cl)cc1)c1ccccn1 (racemic)	79%
CN(C)CCC(c1ccc(Cl)cc1)c1ccccn1 (stereo in doubt; form 1) [CHLORPHENIRAMINE]	76%

Each molecule was assayed on Plasmodium falciparum (assay: Response modification index, ratio of IC50 for Plasmodium falciparum C2GC03 expressing wild-type pfcrt allele in presence of drug to IC50 for Plasmodium falciparum C2GC03 expressing wild-type pfcrt allele in absence of 800 nM of drug).
Type: functional
Summary of the method: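 In a parasite proliferation assay on the isogenic pfcrt transfectant line C2GCO3 (wild-type allele), chloroquine IC50 was measured with and without the test compound at 800 nM. RMI is chloroquine IC50 with the compound divided by chloroquine IC50 without it.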

Compound	Ratio IC50
CN(C)CCCCC(c1ccc(Cl)cc1)c1ccccn1 (racemic)	0.92
CN(C)CCC(c1ccc(Cl)cc1)c1ccccn1 (stereo in doubt; form 1) [CHLORPHENIRAMINE]	1.09

These molecules were tested on Plasmodium falciparum (assay: Response modification index, ratio of IC50 for Plasmodium falciparum C4Dd2 expressing chloroquine-resistance-conferring pfcrt alleles in presence of drug to IC50 for Plasmodium falciparum C4Dd2 expressing chloroquine-resistance-conferring pfcrt alleles in absence of 800 nM of drug).
Type: functional
Summary of the method: (§3)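 Proliferation assays on isogenic pfcrt transfectant lines (C4Dd2, C67G8). CQ IC50 determined with and without 800 nM test compound. RMI calculated as CQ IC50 with compound divided by CQ IC50 without compound.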

Compound	Ratio IC50
CN(C)CCCCC(c1ccc(Cl)cc1)c1ccccn1 (racemic)	0.28
CN(C)CCC(c1ccc(Cl)cc1)c1ccccn1 (stereo in doubt; form 1) [CHLORPHENIRAMINE]	0.24

Each molecule was assayed on Plasmodium falciparum (assay: Response modification index, ratio of IC50 for Plasmodium falciparum C67G8 expressing chloroquine-resistance-conferring pfcrt alleles in presence of drug to IC50 for Plasmodium falciparum C67G8 expressing chloroquine-resistance-conferring pfcrt alleles in absence of 800 nM of drug).
Type: functional
Summary of the method: as §3

Compound	Ratio IC50
CN(C)CCCCC(c1ccc(Cl)cc1)c1ccccn1 (racemic)	0.39
CN(C)CCC(c1ccc(Cl)cc1)c1ccccn1 (stereo in doubt; form 1) [CHLORPHENIRAMINE]	0.37

The molecules below were run against T1, Chloroquine resistance transporter (Plasmodium falciparum) (assay: Inhibition of CTR in Plasmodium falciparum C2GC03 expressing wild-type pfcrt allele assessed as increase of accumulation of [3H]-chloroquine level at 1 uM after 1 hr).
Summary of the method: (§4)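 Isogenic pfcrt transfectant lines C2GCO3 (wild-type allele), C4Dd2 and C67G8 (CQ-resistance alleles from Dd2 or 7G8). CQ accumulation ratio measured with and without reverser. Expressed as fold increase in accumulation ratio over control.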

Compound	inhibition
CN(C)CCCCCC(c1ccc(Cl)cc1)c1ccccn1 (racemic)	inactive
CN(C)CCC/C=C(\c1ccc(Cl)cc1)c1ccccn1	inactive
N#C/C=C(/c1ccccc1)c1ccccn1	inactive
CN(C)CCCC(c1cccnc1)c1cccc(Cl)c1 (racemic)	inactive
CN(C)CC/C=C(/c1ccc(Cl)cc1)c1ccccn1	inactive
CN(C)CC/C=C(\c1cccc(Cl)c1)c1ccccn1	inactive
CN(C)CCCCC(c1ccc(Cl)cc1)c1ccccn1 (racemic)	inactive
CN(C)CCC(c1ccc(Cl)cc1)c1ccccn1 (stereo in doubt; form 1)	inactive
CN(C)CCC(c1ccc(Cl)cc1)c1ccccn1 (stereo in doubt; form 2)	inactive
CN(C)C/C=C(\c1cccc(Cl)c1)c1ccccn1	inactive
CN(C)CC/C=C(/c1cccc(Cl)c1)c1ccccn1	inactive
CN(C)CCCC(c1ccccc1)c1ccccn1 (racemic)	inactive

The molecules below were run against T1, Chloroquine resistance transporter (Plasmodium falciparum) (assay: Inhibition of CTR in Plasmodium falciparum C4Dd2 expressing chloroquine-resistance-conferring pfcrt alleles assessed as increase of accumulation of [3H]-chloroquine level at 1 uM after 1 hr relative to control).
Summary of the method: as §4

Compound	fold change (FC)
CN(C)CCCCC(c1ccc(Cl)cc1)c1ccccn1 (racemic)	2.4
CN(C)CCC(c1ccc(Cl)cc1)c1ccccn1 (stereo in doubt; form 1)	2.7

The molecules below were run against T1, Chloroquine resistance transporter (Plasmodium falciparum) (assay: Inhibition of CTR in Plasmodium falciparum C67G8 expressing chloroquine-resistance-conferring pfcrt alleles assessed as increase of accumulation of [3H]-chloroquine level at 1 uM after 1 hr relative to control).
Summary of the method: as §4

Compound	fold change (FC)
CN(C)CCCCC(c1ccc(Cl)cc1)c1ccccn1 (racemic)	1.8
CN(C)CCC(c1ccc(Cl)cc1)c1ccccn1 (stereo in doubt; form 1)	2
